# According to ChEMBL document CHEMBL1221188, “Small-molecule activation of procaspase-3 to caspase-3 as a personalized anticancer strategy” (Nat Chem Biol, 2006):
# Activity calls are given as the source filed them. The calls are words filed in the database; no cut-off is given here.
# What was measured:
# [1] = biological target: T1, Caspase-3 (Homo sapiens, UniProt P42574); assay: Activation of N-terminal His6-tagged recombinant procaspase-3 expressed in Escherichia coli assessed as hydrolysis of acetyl-DEVD-p-nitroanilide after 2 hrs by SDS-PAGE
# T1 sequence (P42574 whole entry): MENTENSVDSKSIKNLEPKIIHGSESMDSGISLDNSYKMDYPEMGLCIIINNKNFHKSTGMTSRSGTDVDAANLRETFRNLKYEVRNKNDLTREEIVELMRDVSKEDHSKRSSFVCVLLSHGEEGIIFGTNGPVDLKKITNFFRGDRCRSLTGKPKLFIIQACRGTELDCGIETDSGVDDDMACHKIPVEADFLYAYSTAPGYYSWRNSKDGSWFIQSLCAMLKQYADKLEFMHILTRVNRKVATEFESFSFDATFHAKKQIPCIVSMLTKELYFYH
# [2] = tested on: HL-60; assay: Induction of apoptosis in human HL60 cells assessed as mitochondrial membrane depolarization at 10 uM after 12 hrs by fluorescence assay; assay type: functional, cell-based
# How it was run: (§1)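 HL-60 cells exposed to drug in DMSO or DMSO alone for various times, stained with JC-9 dye for 10 min at room temperature, then analysed by flow cytometry at 525/675 nm on 50,000 cells. Depolarization was derived from the red-channel shift.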
# [3] = tested on: HL-60; assay: Induction of apoptosis in human HL60 cells assessed as increase in caspase-3 activity at 10 uM after 12 hrs; assay type: functional, cell-based
# How it was run: (§2)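 HL-60 cells were treated with a range of drug concentrations for various times, then washed. They were lysed by sonication in ice-cold caspase assay buffer and given Ac-DEVD-pNA. Absorbance at 405 nm was read every 2 min for 2 h, and the cleavage rate came from the linear slope.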
# [4] = tested on: HL-60; assay: Induction of apoptosis in human HL60 cells assessed as increase in PARP1 cleavage at 10 uM after 12 hrs by fluorescence assay; assay type: functional, cell-based
# [5] = tested on: HL-60; assay: Induction of apoptosis in human HL60 cells assessed as increase in PARP1 cleavage at 100 uM after 12 hrs by fluorescence assay; assay type: functional, cell-based
# How it was run: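 HL-60 cells given NAD+ with or without drug for various times, then lysed in PARP buffer with 25 mM H2O2 (60 min, 37 °C). Remaining NAD+ was measured fluorometrically after KOH/acetophenone (10 min, 4 °C) and formic acid (5 min, 110 °C). PARP activity is expressed relative to control wells.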
# [6] = biological target: Caspase-3 (Homo sapiens, UniProt P42574, D179A); assay: Activation of N-terminal His6-tagged recombinant procaspase-3 D179A mutant expressed in Escherichia coli assessed as hydrolysis of acetyl-DEVD-p-nitroanilide after 2 hrs by SDS-PAGE; details: in the assay text read “by spectrophotometry” for “by SDS-PAGE”
# How it was run: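 Alanine substitution in the procaspase-3 safety-catch Asp-Asp-Asp triad (Asp179, Asp180, Asp181). The wild-type or mutant proenzyme was incubated with a range of compound concentrations for 12 h at 37 °C. Ac-DEVD-pNA was then added and absorbance at 405 nm was read every 2 min for 2 h. Activity was taken from the linear-phase slope and expressed as relative increase per mutant.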
# [7] = tested on: HL-60; assay: Induction of apoptosis in human HL60 cells assessed viable cells at 100 uM after 20 hrs using annexin V-propidium iodide staining by flow cytometry; assay type: functional
# How it was run: (§3)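 HL-60 cells treated 20 h at 37 °C with 100 µM drug in DMSO or DMSO alone; washed, stained with annexin V–Alexa Fluor 488 (15 min, 23 °C) plus propidium iodide; flow cytometry at 525 and 675 nm, ≥50,000 cells per experiment.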
# [8] = tested on: HL-60; assay: Induction of apoptosis in human HL60 cells assessed as chromatin condensation at 100 uM after 20 hrs measured by Hoechst-33258 staining; assay type: functional, cell-based
# How it was run: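 HL-60 cells were treated 20 h with 100 µM drug in DMSO against a DMSO control. Cells were then fixed in ice-cold ethanol overnight at 4 °C and stained with Hoechst-33258 for 30 min at room temperature. Condensed chromatin was viewed microscopically at 400× magnification.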
# [9] = tested on: HL-60; assay: Induction of apoptosis in human HL60 cells assessed as mitochondrial membrane depolarization at 100 uM after 12 hrs by fluorescence assay; assay type: functional, cell-based; how it was run: as §1
# [10] = tested on: HL-60; assay: Induction of apoptosis in human HL60 cells assessed as increase in caspase-3 activity at 100 uM after 12 hrs; assay type: functional, cell-based; how it was run: as §2
# [11] = tested on: HL-60; assay: Inhibition of apoptosis in human HL60 cells at 100 uM after 24 hrs using annexin V-propidium iodide staining by flow cytometry in presence of pan-caspase inhibitor Z-VAD-FMK; assay type: functional, cell-based
# [12] = Cytotoxicity against human colon cells after 24 hrs by MTS/PMS assay; assay type: cell-based; details: Colon cell
# [13] = Cytotoxicity against human colon cancer cells after 24 hrs by MTS/PMS assay; assay type: functional, cell-based; details: Cancer cell lines
# [14] = tested on: NCI-H226; assay: Induction of apoptosis in human NCI-H226 cells isolated from BALB/c mouse xenograft assessed as DNA fragmentation at 50 mg/kg, po SID for 21 days measured after 1 week post last dose by TUNEL assay; assay type: functional, organism-based; parameters: dose 50 mg/kg
# How it was run: (§4)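 Subcutaneous NCI-H226 tumors from nude mice dosed orally (50 or 100 mg/kg daily for 21 d in 24:1 vegetable oil/DMSO) were resected at end of study, sectioned and scored by TUNEL staining.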
# [15] = tested on: NCI-H226; assay: Induction of apoptosis in human NCI-H226 cells isolated from BALB/c mouse xenograft assessed as DNA fragmentation at 100 mg/kg, po SID for 21 days measured after 1 week post last dose by TUNEL assay; assay type: functional, organism-based; parameters: dose 100 mg/kg; how it was run: as §4
# [16] = tested on: NCI-H226; assay: Antitumor activity against human NCI-H226 cells xenografted in po dosed BALB/c mouse administered SID for 21 days assessed as retardation of tumor growth measured after 1 week post last dose; assay type: functional, organism-based
# How it was run: (§5)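 Male athymic BALB/c nude mice, 5 weeks old; 2 × 10^6 NCI-H226 cells injected subcutaneously into the flanks, eight mice per group, three tumors per mouse. Once tumors reached about 50 mm3 (~4 weeks), 0, 50 or 100 mg/kg was given by oral gavage in 24:1 vegetable oil/DMSO once daily for 21 d. Caliper volume (v = 0.5·a·b2) and body weight tracked; killed 1 week later.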
# [17] = tested on: Mus musculus; assay: Toxicity in BALB/c mouse xenografted with human NCI-H226 cells assessed as effect on body weight at 50 to 100 mg/kg, po SID for 21 days measured after 1 week post last dose; assay type: organism-based; parameters: dose 50-100 mg/kg, route oral; details: in vivo, 168 h; how it was run: as §5
# [18] = tested on: ACHN; assay: Antitumor activity against human ACHN cells xenografted in BALB/c mouse assessed as tumor growth at 5 mg administered via pellet measured after 54 days of tumor implantation
# How it was run: (§6)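 Ovariectomized female athymic BALB/c nu/nu mice; ACHN cells in Matrigel injected subcutaneously into four flanks. After 4 weeks (mean tumor area 34.3 mm2), 20-mg cholesterol pellets with 0, 1 or 5 mg drug implanted subcutaneously; six mice per group. Tumor volume v = 0.5·a·b2 measured weekly. Food intake over two consecutive 24-h periods at study end (8 weeks post-implant).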
# [19] = tested on: NCI-H226; assay: Antitumor activity against human NCI-H226 cells xenografted in BALB/c mouse assessed as suppression of tumor metastasis at 100 mg/kg, po administered from day 1 to 4 and day 7 to 11 measured after 28 days; assay type: functional, organism-based; parameters: dose 100 mg/kg
# How it was run: (§7)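 Male athymic nude mice received 2 × 10^6 NCI-H226 cells by tail-vein injection. Dosing was 100 mg/kg by oral gavage in 24:1 vegetable oil/DMSO once daily on days 1–4 and 7–11, against vehicle, four mice per group. Body weight was followed. At 28 d the lungs were examined, sectioned, stained and imaged for tumor burden.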
# [20] = tested on: HL-60; assay: Induction of apoptosis in human HL60 cells assessed viable cells at 5 uM after 28 hrs using annexin V-propidium iodide staining by flow cytometry; assay type: functional
# [21] = tested on: HL-60; assay: Induction of apoptosis in human HL60 cells assessed early apoptotic cells at 5 uM after 28 hrs using annexin V-propidium iodide staining by flow cytometry; assay type: functional
# [22] = tested on: HL-60; assay: Induction of apoptosis in human HL60 cells assessed late apoptotic cells at 5 uM after 28 hrs using annexin V-propidium iodide staining by flow cytometry; assay type: functional
# [23] = tested on: HL-60; assay: Induction of apoptosis in human HL60 cells assessed non-viable necrotic cells at 5 uM after 28 hrs using annexin V-propidium iodide staining by flow cytometry; assay type: functional
# [24] = tested on: HL-60; assay: Induction of apoptosis in human HL60 cells assessed early apoptotic cells at 100 uM after 20 hrs using annexin V-propidium iodide staining by flow cytometry; assay type: functional; how it was run: as §3
# [25] = tested on: HL-60; assay: Induction of apoptosis in human HL60 cells assessed late apoptotic cells at 100 uM after 20 hrs using annexin V-propidium iodide staining by flow cytometry; assay type: functional; how it was run: as §3
# [26] = tested on: HL-60; assay: Induction of apoptosis in human HL60 cells assessed non-viable necrotic cells at 100 uM after 20 hrs using annexin V-propidium iodide staining by flow cytometry; assay type: functional; how it was run: as §3
# [27] = tested on: HL-60; assay: Induction of apoptosis in human HL60 cells assessed as increase in caspase-3 activity at 100 uM up to 2 hrs; assay type: functional; how it was run: as §2
# [28] = tested on: Mus musculus; assay: Toxicity in BALB/c mouse xenografted with human ACHN cells assessed as effect on food intake at 5 mg administered via pellet measured after 54 days of tumor implantation; assay type: organism-based; details: in vivo, other, 1296 h; how it was run: as §6
# [29] = Plasma concentration in BALB/c mouse xenografted with human ACHN cells at 5 mg administered via pellet measured after 54 days of tumor implantation; assay type: ADME, organism-based
# [30] = tested on: Mus musculus; assay: Toxicity in BALB/c mouse xenografted with human NCI-H226 cells assessed as effect on body weight at 100 mg/kg, po administered from day 1 to 4 and day 7 to 11 measured after 28 days; assay type: organism-based; parameters: dose 100 mg/kg, route oral; details: in vivo, 672 h; how it was run: as §7
# [31] = tested on: NCI-H226; assay: Antitumor activity against human NCI-H226 cells isolated from BALB/c mouse xenograft assessed as decrease in metastatic tumor burden at 100 mg/kg, po administered from day 1 to 4 and day 7 to 11 measured after 28 days by imaging assay; assay type: functional, organism-based; parameters: dose 100 mg/kg; how it was run: as §7
# Chain of Caspase-3 (Homo sapiens, UniProt P42574, D179A) (P42574 176-277 D179A limits assumed, one chain of several): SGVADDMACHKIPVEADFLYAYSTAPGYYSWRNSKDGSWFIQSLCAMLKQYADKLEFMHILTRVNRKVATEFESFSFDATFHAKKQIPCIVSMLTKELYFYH
smiles,measurement,setting,value
NNC(=O)CN1CCN(Cc2ccccc2)CC1,EC50,[1],> 50 µM
COc1cc([C@@H]2c3cc4c(cc3[C@@H](O[C@@H]3O[C@@H]5CO[C@@H](C)O[C@H]5[C@H](O)[C@H]3O)[C@H]3COC(=O)[C@H]23)OCO4)cc(OC)c1O,Activity,[2],Active
same,Activity,[3],Active
same,Activity,[4],Active
same,Activity,[5],Active
C/C=N/NC(=O)CN1CCN(Cc2ccccc2)CC1,EC50,[1],> 50 µM
c1ccc(CN2CCN(Cc3ccccc3)CC2)cc1,EC50,[1],> 50 µM
O=C(CN1CCN(Cc2ccccc2)CC1)N/N=C/c1ccccc1,EC50,[1],> 50 µM
CCOC(=O)CN1CCNCC1 [ETHYL PIPERAZINOACETATE],EC50,[1],> 50 µM
C=CCc1cccc(/C=N/NC(=O)CN2CCN(Cc3ccccc3)CC2)c1O [PAC-1],EC50,[6],131 µM
same,Activity,[7],9.8%
same,Activity,[8],Active
same,Activity,[9],inactive
same,Activity,[10],Active
same,Activity,[4],Active
same,Activity,[5],Active
same,Activity,[11],inactive
same,IC50,[12],5.02 µM
same,IC50,[13],0.003 µM
same,Activity,[14],Active
same,Activity,[15],Active
same,inhibition,[16],Dose-dependent effect
same,Activity,[17],Non-toxic
same,Activity,[18],Active
same,inhibition,[18],Active
same,Activity,[19],Active
same,Activity,[20],10.26%
same,Activity,[21],80.75%
same,Activity,[22],8.73%
same,Activity,[23],0.26%
same,Activity,[24],80.2%
same,Activity,[25],9.6%
same,Activity,[26],0.4%
same,Activity,[27],50%
same,Activity,[28],Non-toxic
same,concentration at 1296 h,[29],4.4 nM
same,Activity,[30],Non-toxic
same,Activity,[31],Active
c1ccc(CN2CCNCC2)cc1,EC50,[1],> 50 µM
CCOC(=O)CN1CCN(Cc2ccccc2)CC1,EC50,[1],> 50 µM
CN1CCN(CC(=O)N/N=C/c2ccccc2O)CC1,EC50,[1],> 50 µM
